These results are taken from ChEMBL document CHEMBL4400539, “Discovery of a Novel Chemotype of Histone Lysine Methyltransferase EHMT1/2 (GLP/G9a) Inhibitors: Rational Design, Synthesis, Biological Evaluation, and Co-crystal Structure” (J Med Chem, 2019).

The structures appear in SMILES notation. Active and inactive are the calls of the source. No cut-off for these calls is given here.

Data set [1] concerns the target T1, Lysine-specific demethylase 4A (Homo sapiens) (UniProt O75164).
T1 sequence (whole entry): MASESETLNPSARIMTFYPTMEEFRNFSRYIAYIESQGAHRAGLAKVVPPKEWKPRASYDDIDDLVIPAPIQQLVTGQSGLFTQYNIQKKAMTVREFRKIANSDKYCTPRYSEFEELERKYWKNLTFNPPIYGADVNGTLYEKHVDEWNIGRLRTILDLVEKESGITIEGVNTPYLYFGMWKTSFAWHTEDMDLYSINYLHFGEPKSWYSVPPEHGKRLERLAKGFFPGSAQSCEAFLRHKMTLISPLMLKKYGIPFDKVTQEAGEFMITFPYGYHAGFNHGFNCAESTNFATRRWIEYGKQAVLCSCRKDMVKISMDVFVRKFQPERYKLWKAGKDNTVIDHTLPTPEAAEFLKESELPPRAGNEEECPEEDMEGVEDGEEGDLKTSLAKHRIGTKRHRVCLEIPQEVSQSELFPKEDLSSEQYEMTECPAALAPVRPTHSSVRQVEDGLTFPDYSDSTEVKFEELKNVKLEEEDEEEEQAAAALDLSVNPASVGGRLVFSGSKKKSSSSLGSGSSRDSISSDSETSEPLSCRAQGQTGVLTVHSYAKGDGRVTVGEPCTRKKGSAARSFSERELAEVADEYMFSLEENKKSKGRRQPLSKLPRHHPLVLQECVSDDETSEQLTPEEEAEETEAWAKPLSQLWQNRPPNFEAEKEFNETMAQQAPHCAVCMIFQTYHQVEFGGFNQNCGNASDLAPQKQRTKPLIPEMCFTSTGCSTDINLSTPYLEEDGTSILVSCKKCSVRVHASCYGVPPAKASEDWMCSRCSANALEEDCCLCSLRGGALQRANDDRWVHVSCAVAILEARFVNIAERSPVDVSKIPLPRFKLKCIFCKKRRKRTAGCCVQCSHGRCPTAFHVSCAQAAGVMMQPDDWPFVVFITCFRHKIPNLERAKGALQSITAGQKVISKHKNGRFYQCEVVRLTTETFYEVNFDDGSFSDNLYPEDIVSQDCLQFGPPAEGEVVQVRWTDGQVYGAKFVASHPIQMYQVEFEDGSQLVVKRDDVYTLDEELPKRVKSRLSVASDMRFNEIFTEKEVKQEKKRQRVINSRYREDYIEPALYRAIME
In words: Inhibition of recombinant human JMJD2A at 10 to 25 uM using biotinylated-Histone H3 peptide (1 to 21 residues) as substrate preincubated for 30 mins followed by substrate addition and measured after 60 mins in presence of SAM by AlphaLISA assay relative to control. (In general: In Alpha technology, singlet oxygen from a donor bead excites a nearby acceptor bead.)

In data set [2] the target is Protein arginine N-methyltransferase 1 (Homo sapiens) (UniProt Q99873). In words: Inhibition of recombinant human PRMT1 at 10 to 25 uM using biotinylated-Histone H4 peptide (1 to 21 residues) as substrate preincubated for 30 mins followed by substrate addition and measured after 60 mins in presence of SAM by AlphaLISA assay relative to control. Put shortly:
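Biotinylated H4(1–21) peptide plus SAM then added for 60 min: PRMT1 0.9 nM, peptide 100 nM, SAM 2 μM; PRMT3 23 nM, peptide 50 nM, SAM 10 μM. Anti-H4R3me AlphaLISA; 10 and 25 μM; three experiments, mean ± SD.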

For data set [3], the target named is Histone acetyltransferase p300 (Homo sapiens) (UniProt Q09472). As to the kind of experiment: Inhibition of recombinant human P300 at 10 to 25 uM using biotinylated-Histone H4 peptide (1 to 21 residues) as substrate preincubated for 30 mins followed by substrate addition and measured after 60 mins in presence of SAM by AlphaLISA assay relative to control.
Data set [4] in a line: Chemical stability of the compound in PBS buffer after 72 hrs by HPLC analysis. The data set is classed as physicochemical. In short, it runs like this: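 Stability checked by HPLC after exposure to PBS over 72 h.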
Data set [5] is described as follows: Apparent permeability of the compound after 24 hrs by BBB-PAMPA. Type of data set: ADME. (In PAMPA a lipid-coated filter parts donor from acceptor wells.)
The test system of data set [6] is MCF7. As to the kind of experiment: Cytotoxicity against human MCF7 cells assessed as reduction in cell viability at 0.05 to 50 uM after 24 hrs by MTT assay. The data set is classed as cell-based. As to conditions: mcf7, 24 h. In short, it runs like this:
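MCF-7, MDA-MB-231 and U-343 cells exposed 24, 48 and 72 h to 0.05, 0.5, 5 and 50 μM compound; viability by MTT reduction to formazan versus vehicle; mean ± SD of at least three independent experiments.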
For orientation: Tetrazolium assays rely on reduction of a dye to a coloured formazan, in cell work by metabolically active cells.

Data set [7] deals with DNA (cytosine-5)-methyltransferase 3A (Homo sapiens) (UniProt Q9Y6K1). In words: Inhibition of N-terminal GST-tagged recombinant full length human DNMT3a (2 to 913 residues) using bacteriophage lambda DNA as substrate preincubated for 20 mins followed by [3H]-SAM and measured after 60 mins by scintillation counting.
The target in data set [8] is DNA (cytosine-5)-methyltransferase 3B (Homo sapiens) (UniProt Q9UBC3). As to the kind of experiment: Inhibition of N-terminal GST-tagged recombinant full length human DNMT3b (2 to 853 residues) using bacteriophage lambda DNA as substrate preincubated for 20 mins followed by [3H]-SAM and measured after 60 mins by scintillation counting.

Protein arginine N-methyltransferase 1 (Homo sapiens), sequence (Q99873 whole entry, looked up, the tested form may be a part): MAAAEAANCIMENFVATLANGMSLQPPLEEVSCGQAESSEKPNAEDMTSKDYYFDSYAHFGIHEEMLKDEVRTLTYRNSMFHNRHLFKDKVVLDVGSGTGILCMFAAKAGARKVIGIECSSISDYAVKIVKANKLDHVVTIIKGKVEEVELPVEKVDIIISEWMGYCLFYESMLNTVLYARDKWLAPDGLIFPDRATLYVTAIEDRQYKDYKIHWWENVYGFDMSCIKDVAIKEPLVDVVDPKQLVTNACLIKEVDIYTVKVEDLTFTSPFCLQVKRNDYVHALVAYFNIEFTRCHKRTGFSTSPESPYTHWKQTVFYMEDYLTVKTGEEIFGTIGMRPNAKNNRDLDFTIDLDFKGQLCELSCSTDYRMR
Histone acetyltransferase p300 (Homo sapiens), sequence (Q09472 whole entry, the tested form may be a part): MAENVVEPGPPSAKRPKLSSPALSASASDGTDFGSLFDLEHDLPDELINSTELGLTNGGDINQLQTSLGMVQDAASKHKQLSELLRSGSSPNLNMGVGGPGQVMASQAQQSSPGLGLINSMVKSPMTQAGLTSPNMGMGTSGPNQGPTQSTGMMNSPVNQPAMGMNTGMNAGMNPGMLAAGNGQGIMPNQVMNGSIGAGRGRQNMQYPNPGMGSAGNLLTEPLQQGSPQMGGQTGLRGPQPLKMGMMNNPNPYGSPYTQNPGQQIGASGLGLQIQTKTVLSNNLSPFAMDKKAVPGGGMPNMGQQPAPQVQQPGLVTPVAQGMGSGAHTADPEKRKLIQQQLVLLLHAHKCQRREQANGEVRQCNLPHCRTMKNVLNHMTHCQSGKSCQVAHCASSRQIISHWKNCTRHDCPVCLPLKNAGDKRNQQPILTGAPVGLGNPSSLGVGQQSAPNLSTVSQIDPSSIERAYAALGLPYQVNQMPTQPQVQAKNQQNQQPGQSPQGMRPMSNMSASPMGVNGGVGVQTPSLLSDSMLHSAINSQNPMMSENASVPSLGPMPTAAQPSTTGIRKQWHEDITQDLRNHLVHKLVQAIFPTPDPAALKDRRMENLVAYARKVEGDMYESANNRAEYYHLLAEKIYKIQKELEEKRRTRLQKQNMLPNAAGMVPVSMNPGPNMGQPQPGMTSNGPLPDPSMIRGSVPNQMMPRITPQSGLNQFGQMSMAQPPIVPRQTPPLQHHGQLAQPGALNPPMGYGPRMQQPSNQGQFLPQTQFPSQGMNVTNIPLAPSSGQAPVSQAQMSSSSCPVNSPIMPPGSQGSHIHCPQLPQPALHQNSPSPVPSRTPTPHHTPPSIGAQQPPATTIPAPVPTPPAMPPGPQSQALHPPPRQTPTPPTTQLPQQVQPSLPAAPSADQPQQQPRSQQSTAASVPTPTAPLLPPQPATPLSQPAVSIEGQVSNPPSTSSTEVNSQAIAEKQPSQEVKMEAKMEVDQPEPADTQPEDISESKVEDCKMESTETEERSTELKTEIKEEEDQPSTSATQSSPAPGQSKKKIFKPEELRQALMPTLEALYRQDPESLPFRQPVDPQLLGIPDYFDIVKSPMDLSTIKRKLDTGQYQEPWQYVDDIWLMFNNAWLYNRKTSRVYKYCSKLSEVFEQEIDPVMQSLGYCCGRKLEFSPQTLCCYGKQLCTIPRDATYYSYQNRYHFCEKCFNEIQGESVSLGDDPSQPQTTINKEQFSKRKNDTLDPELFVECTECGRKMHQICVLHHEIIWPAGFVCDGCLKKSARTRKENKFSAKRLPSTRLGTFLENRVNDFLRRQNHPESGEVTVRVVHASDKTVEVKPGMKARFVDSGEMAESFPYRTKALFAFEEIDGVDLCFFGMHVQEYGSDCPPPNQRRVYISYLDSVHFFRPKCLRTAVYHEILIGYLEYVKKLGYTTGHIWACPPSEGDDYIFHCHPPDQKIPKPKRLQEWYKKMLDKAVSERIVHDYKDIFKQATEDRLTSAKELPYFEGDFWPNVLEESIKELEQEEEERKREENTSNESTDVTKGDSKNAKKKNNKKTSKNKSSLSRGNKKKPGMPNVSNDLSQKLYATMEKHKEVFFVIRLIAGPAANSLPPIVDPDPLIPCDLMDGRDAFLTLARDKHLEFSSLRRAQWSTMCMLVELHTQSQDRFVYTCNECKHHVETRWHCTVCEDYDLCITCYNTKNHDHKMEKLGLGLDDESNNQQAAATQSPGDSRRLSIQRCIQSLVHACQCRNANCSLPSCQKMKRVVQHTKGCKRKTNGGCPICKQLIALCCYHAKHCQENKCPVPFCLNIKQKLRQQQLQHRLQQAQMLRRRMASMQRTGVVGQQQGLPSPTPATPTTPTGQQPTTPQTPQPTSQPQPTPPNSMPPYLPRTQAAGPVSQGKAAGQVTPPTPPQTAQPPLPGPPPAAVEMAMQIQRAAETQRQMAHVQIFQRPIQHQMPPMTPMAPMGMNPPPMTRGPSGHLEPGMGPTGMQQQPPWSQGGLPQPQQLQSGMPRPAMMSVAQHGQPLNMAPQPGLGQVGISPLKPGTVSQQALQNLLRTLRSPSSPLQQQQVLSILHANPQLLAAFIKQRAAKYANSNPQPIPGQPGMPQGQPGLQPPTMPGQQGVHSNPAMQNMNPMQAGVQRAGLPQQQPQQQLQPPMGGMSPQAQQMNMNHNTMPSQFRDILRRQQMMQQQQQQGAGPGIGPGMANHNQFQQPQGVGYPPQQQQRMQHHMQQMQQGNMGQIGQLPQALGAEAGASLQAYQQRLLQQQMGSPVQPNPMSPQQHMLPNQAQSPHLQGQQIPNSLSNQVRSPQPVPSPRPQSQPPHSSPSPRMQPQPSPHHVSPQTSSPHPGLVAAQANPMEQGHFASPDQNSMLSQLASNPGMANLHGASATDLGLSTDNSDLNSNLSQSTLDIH
DNA (cytosine-5)-methyltransferase 3A (Homo sapiens), sequence (Q9Y6K1 whole entry, looked up, the tested form may be a part): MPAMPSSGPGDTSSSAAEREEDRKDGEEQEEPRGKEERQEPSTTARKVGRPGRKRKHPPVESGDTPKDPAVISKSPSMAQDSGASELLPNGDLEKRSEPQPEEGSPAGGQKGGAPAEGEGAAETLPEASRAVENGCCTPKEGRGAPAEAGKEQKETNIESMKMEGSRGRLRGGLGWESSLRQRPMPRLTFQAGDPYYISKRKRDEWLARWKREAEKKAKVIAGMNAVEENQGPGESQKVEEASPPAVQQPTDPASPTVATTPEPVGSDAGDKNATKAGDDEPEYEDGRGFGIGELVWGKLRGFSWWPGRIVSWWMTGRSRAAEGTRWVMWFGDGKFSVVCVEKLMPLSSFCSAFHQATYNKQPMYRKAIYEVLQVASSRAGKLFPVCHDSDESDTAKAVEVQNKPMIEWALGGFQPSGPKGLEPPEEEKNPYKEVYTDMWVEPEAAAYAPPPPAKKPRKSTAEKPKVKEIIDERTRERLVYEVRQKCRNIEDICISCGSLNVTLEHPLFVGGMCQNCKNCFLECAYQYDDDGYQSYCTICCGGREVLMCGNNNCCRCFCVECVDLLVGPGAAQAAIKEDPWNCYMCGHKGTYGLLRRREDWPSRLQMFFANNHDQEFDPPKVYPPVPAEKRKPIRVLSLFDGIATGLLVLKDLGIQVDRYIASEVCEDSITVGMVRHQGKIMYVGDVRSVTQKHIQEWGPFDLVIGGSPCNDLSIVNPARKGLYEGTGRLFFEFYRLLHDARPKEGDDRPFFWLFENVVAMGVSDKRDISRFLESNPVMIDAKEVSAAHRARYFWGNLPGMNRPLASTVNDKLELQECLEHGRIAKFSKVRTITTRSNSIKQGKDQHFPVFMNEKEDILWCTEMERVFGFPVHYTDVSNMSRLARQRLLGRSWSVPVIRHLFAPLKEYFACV

As to `COc1cc2c(cc1OCCCN1CCCC1)N=C(C1CCCCC1)CN=C2NC1CCN(C(C)C)CC1`, the inhibition entry in data set [1], in data set [2], in data set [3], in data set [7] and in data set [8] was “inactive” throughout. Also, in data set [4], the Stability result was “Stable”. Moreover, the Papp in data set [5] is given as 2.3 ×10⁻⁷ cm/s. Moreover, in data set [6], the Activity result was “Non-Toxic”.
